Measured values published in PMC9476207 (ACS Omega, 2022).

Key:
Assay type in all cases: cell-based, human
[1] = system: A549 cells; assay: Reactive oxygen species; conditions: 18f at 5, 3 and 1.5 μM, 48 h
How it was run: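 A549 cells (1 × 10^5, six-well) were grown 24 h, then exposed to test compound at 1.5, 3 and 5 μM for 48 h. 0.05% H2O2 positive control was added 1 h before the end. Cells were PBS-washed and loaded with DCFH-DA (10 mM as printed) for 30 min in the dark, rewashed, and viewed by inverted fluorescence microscopy.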

[2] = system: A549 cells; assay: Apoptosis assay through DAPI staining; conditions: 18f at 5, 3 and 1.5 μM, 48 h, paclitaxel positive control
[3] = system: A549 cells; assay: Loss of mitochondrial membrane potential; conditions: A549, 48 h
How it was run: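 A549 cells (1 × 10^5/mL/well, six-well plates) were treated for 48 h with 1.5, 3.0 or 5.0 μM test compound; paclitaxel served as positive control. After an ice-cold PBS wash, cells took up rhodamine-123 (final 0.2 mM) for 20–30 min in the dark in the incubator. Cells were washed again and fluorescence was assessed qualitatively by microscopy.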

CC(=O)O[C@H]1C(=O)[C@@]2(C)[C@H]([C@H](OC(=O)c3ccccc3)[C@]3(O)C[C@H](OC(=O)[C@H](O)[C@@H](NC(=O)c4ccccc4)c4ccccc4)C(C)=C1C3(C)C)[C@]1(OC(C)=O)CO[C@@H]1C[C@@H]2O [paclitaxel] was tested, and the “intracellular ROS (DCFDA fluorescence, qualitative)” value [1] was “higher in the treated groups”, the “nuclear morphological changes (DAPI staining)” value [2] was “chromatin condensation, nuclear blebbing, and formation of apoptotic bodies” and the “loss of mitochondrial membrane potential (rhodamine-123 fluorescence)” value ([3]; 18f at 3.0 μM) was “quite similar”. For the same molecule, the “loss of mitochondrial membrane potential (rhodamine-123 fluorescence)” value ([3]; 18f at 5 μM, paclitaxel at its IC50 doses) was “maximum loss in the mitochondrial membrane potential”.
